The record followed here is ChEMBL document CHEMBL1149503, “Growth inhibition of human cancer cells in vitro by T-type calcium channel blockers” (Bioorg Med Chem Lett, 2006).

Activity calls are given as the source filed them. The calls are words filed in the database; no cut-off is given here.

The subject of one test is A549. Kind of test: Inhibition of human A549 cell growth by SRB assay. It is filed as functional. In outline:
(§1)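 Cells grown in RPMI 1640 with 10% heat-inactivated FBS, 37 °C, 5% CO2. Seeded, exposed to various sample concentrations in triplicate for 72 h, then formalin-fixed 30 min at room temperature. Stained with 0.4% SRB 30 min, washed with 1% acetic acid, bound dye dissolved in 10 mM unbuffered Tris base, OD read at 520 nm. GI50 from dose–response curves, three independent experiments.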

For the next test, the system named is SK-OV-3. Briefly: Inhibition of human SKOV3 cell growth by SRB assay. It is filed as functional. A digest of the protocol:
as §1

The test system of a further test is SK-MEL-2. Briefly: Inhibition of human SK-MEL-2 cell growth by SRB assay. It is filed as functional, cell-based. A digest of the protocol:
as §1

The subject of a further test is HCT-15. Kind of test: Inhibition of human HCT15 cell growth by SRB assay. It is filed as functional. A digest of the protocol:
as §1

For a further test, the system named is KB. Briefly: Inhibition of human KB cell growth by SRB assay. The class given is functional. A digest of the protocol:
as §1

The subject of a further test is HEK293. Briefly: Cytotoxicity against HEK293 cells at 100 uM. As to conditions: Homo sapiens. It is filed as functional, cell-based.
Test [1] concerns T-type calcium channel Cav3.1 (α1G). Briefly: Inhibition of T-type calcium channel Cav3.1. As to conditions: Homo sapiens.
Test [2] addresses Voltage-dependent N-type calcium channel subunit alpha-1B (Homo sapiens) (UniProt Q00975). Briefly: Inhibition of N type calcium channel subunit Alpha-1B at 10 uM in HEK293 cells. The class given is cell-based.
Test [3] addresses Voltage-dependent T-type calcium channel subunit alpha-1G (Homo sapiens) (UniProt O43497). Kind of test: Inhibition of T type calcium channel subunit alpha-1G at 10 uM in HEK293 cells. It is filed as cell-based. A digest of the protocol:
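Whole-cell patch clamp on α1G T-type channel expressed in HEK293 cells, test compound at 10 µM. Currents evoked every 15 s by 50 ms depolarizing step from 100 to 30 mV (signs as printed). % inhibition = 100[(C−D)/C], C and D being peak current before and with drug. Three independent experiments.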

Voltage-dependent T-type calcium channel subunit alpha-1G (Homo sapiens), sequence (O43497 whole entry): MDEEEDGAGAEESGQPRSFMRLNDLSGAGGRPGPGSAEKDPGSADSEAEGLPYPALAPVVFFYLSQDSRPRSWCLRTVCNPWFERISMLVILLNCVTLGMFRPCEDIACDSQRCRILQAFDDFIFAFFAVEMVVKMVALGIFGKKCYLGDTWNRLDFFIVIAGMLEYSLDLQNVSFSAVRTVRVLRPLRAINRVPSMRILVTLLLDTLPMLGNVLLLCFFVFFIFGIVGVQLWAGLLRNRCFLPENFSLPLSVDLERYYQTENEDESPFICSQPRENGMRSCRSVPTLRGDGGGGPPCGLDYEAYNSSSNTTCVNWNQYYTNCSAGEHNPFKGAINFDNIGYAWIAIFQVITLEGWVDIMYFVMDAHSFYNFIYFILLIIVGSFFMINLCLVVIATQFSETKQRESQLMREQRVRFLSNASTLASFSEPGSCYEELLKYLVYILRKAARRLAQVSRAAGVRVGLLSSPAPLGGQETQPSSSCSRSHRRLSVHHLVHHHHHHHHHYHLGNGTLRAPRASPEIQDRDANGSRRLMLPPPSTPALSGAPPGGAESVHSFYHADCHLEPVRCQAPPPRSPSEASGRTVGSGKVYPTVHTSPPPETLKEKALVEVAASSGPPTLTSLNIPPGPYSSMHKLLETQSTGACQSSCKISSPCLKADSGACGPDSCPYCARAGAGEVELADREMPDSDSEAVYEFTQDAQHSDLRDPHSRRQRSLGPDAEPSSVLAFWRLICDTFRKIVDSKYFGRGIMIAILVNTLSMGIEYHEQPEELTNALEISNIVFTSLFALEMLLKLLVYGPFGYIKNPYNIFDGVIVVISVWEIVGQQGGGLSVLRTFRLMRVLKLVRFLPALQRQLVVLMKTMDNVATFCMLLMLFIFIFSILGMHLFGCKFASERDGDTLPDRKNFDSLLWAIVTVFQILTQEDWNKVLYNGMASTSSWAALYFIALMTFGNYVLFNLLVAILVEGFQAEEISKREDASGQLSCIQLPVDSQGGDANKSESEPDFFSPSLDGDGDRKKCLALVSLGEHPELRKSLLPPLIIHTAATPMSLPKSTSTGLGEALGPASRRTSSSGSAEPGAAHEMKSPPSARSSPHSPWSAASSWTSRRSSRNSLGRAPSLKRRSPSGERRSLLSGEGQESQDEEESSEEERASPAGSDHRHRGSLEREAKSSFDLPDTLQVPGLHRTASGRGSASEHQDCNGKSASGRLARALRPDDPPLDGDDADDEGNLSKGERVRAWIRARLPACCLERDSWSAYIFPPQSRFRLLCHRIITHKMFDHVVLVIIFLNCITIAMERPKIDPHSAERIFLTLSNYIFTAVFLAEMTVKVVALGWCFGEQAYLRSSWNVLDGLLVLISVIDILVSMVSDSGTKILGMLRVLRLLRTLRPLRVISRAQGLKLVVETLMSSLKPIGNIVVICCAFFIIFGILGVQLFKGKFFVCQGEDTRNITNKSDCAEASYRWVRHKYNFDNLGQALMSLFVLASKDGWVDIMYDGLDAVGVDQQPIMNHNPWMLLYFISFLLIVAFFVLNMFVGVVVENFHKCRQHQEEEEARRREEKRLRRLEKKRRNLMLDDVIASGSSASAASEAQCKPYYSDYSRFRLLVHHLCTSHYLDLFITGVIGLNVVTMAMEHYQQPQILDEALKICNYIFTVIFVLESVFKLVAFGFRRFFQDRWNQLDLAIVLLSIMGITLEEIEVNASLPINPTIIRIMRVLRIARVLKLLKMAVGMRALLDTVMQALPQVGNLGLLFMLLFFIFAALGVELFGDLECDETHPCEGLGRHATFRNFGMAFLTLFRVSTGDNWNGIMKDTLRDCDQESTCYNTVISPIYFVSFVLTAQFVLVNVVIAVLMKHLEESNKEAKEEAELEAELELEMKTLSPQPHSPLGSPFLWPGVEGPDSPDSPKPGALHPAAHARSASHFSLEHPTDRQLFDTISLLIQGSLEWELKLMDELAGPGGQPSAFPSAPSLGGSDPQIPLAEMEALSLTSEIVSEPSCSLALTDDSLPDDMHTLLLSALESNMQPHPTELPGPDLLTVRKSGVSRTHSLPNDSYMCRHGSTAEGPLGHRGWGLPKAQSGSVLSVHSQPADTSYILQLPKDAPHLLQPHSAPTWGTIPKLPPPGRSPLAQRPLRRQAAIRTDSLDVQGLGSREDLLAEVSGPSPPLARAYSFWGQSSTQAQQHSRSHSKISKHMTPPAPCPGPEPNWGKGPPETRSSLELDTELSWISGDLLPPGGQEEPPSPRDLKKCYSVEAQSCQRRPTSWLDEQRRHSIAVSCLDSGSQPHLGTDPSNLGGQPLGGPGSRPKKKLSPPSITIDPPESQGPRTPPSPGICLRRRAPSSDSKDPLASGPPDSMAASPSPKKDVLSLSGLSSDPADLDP
Voltage-dependent N-type calcium channel subunit alpha-1B (Homo sapiens), sequence (Q00975 whole entry, looked up): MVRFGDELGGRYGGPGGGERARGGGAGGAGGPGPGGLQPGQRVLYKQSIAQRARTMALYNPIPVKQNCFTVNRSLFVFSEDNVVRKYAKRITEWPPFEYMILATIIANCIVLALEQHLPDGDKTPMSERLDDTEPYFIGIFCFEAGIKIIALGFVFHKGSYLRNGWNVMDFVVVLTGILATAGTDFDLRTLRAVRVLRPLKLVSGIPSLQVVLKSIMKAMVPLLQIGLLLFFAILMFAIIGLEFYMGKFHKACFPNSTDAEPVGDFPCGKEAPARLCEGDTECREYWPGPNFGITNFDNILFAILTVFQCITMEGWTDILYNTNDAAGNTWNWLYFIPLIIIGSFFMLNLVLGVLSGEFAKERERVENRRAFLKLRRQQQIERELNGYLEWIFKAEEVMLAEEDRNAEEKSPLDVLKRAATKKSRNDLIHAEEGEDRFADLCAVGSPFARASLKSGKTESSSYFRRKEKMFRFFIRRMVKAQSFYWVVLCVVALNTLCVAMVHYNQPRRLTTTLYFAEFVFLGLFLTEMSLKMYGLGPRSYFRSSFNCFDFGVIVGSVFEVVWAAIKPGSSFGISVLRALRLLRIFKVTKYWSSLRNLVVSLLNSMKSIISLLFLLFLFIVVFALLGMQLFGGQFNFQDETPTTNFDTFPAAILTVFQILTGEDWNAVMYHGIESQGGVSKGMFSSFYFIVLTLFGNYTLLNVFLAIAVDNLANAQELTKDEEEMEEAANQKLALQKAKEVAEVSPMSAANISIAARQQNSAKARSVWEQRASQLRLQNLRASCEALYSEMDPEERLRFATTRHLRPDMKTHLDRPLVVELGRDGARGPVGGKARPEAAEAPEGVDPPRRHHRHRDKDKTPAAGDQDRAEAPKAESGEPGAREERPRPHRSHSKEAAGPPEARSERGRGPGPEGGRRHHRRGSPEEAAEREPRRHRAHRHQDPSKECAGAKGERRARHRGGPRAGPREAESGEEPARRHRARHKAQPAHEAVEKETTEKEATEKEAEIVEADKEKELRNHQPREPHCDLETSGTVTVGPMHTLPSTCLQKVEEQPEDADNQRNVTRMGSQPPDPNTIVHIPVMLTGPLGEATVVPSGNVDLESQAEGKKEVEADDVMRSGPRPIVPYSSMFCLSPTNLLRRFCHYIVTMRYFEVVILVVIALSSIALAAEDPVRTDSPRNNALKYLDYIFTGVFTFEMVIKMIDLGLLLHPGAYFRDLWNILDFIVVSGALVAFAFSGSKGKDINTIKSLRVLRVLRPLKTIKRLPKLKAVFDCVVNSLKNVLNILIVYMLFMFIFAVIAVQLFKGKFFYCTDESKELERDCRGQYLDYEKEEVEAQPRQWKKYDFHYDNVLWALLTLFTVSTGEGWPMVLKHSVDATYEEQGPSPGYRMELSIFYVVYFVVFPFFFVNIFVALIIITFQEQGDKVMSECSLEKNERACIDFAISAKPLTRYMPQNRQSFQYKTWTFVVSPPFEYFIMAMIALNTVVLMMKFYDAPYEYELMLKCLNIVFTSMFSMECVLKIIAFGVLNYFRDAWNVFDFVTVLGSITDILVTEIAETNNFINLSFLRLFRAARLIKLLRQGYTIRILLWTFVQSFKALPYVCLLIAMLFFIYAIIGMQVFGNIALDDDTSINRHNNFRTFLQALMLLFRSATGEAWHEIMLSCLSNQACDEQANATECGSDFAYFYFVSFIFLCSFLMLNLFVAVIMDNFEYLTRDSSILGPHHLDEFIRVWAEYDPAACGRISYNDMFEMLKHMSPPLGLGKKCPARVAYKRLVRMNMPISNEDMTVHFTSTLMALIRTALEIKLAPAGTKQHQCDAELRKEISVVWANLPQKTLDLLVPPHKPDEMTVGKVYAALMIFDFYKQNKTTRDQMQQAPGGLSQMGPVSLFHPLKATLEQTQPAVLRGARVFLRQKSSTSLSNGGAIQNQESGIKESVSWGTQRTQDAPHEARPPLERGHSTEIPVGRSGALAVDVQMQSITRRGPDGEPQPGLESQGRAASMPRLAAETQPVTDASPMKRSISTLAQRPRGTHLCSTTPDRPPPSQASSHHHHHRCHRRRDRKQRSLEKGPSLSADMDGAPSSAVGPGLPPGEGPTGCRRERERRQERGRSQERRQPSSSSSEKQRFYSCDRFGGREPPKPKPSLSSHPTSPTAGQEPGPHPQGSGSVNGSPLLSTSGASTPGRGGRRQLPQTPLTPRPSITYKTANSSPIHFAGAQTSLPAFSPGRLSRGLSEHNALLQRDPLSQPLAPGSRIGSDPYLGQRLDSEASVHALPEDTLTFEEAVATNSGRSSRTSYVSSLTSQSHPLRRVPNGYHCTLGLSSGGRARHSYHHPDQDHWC

On to `CCN1C(N2CCCCC2)=Nc2ccccc2C1CC(=O)NCc1ccc(NS(=O)(=O)c2ccc(C)cc2)cc1` (centres undefined), for which the GI50 in the test on A549 was 23 µM; in the test on SK-OV-3 it was 22.8 µM; with SK-MEL-2, 3.52 µM; with HCT-15 it was 25.7 µM; in the test on KB, 22.3 µM. Besides, in the test on HEK293, the Activity entry is “Not toxic”. In test [1], the half-inhibitory concentration (IC50) amounted to 0.96 µM. For the same compound, in test [2], the result was inactive. The inhibition in [3] came out at 91.3%.
For the compound `CCN1C(N2CCCCC2)=Nc2ccccc2C1CC(=O)NCc1ccccc1` (centres undefined), the GI50 in the test with A549 stood at 95.1 µM; in the test on SK-OV-3, 77.8 µM; in the test with SK-MEL-2, 42.5 µM; in the test on HCT-15 it was 74.2 µM; in the test on KB, 108 µM. The Activity entry with HEK293 was “Not toxic”. In addition, the inhibition in test [2] is 9.3%; in [3], 59.3%.
In the case of `Cc1ccc(S(=O)(=O)Nc2ccc(CNC(=O)CC3c4ccccc4N=C(N4CCCCC4)N3c3ccccc3)cc2)cc1` (centres undefined), the concentration for 50% growth inhibition (GI50) in the test with A549 was found to be 3.06 µM; with SK-OV-3, 2.93 µM; in the test on SK-MEL-2, 2.7 µM; in the test on HCT-15, 2.8 µM; with KB it was 3.11 µM. Besides, the Activity result in the test on HEK293 was “Not toxic”. Also, in test [1], the half-maximal inhibitory concentration (IC50) amounted to 0.17 µM. In addition, the inhibition in test [2] turned out to be 14.1%.
As to `CCN1C(N(C)C)=Nc2ccccc2C1CC(=O)NCc1ccc(NS(=O)(=O)c2ccc(C)cc2)cc1` (centres undefined), the GI50 in the test with A549 was 39.2 µM; in the test on SK-OV-3, 33.4 µM; with SK-MEL-2, 24.2 µM; in the test with HCT-15, 33.9 µM; with KB, 33.8 µM. In addition, the Activity result in the test with HEK293 is “Not toxic”. The inhibition in [2] worked out at 8.9%; in test [3], 81.3%.
Turning to `CCN1C(N(C)C)=Nc2ccccc2C1CC(=O)NCc1ccccc1` (centres undefined), the GI50 in the test with A549 is more than 200 µM; in the test with SK-OV-3, more than 200 µM; in the test on SK-MEL-2, 50.2 µM; in the test with HCT-15, more than 200 µM; with KB, more than 200 µM. Besides, the Activity result in the test with HEK293 was “Not toxic”. The inhibition in test [2] was found to be 27.6%; in [3], 34.4%.
With `CCN1C(N(C)C)=Nc2ccccc2C1CC(=O)NCc1ccc(NS(=O)(=O)c2ccc(F)cc2)cc1` (centres undefined), the GI50 in the test with A549 worked out at 66.1 µM; with SK-OV-3, 46.5 µM; in the test with SK-MEL-2 it was 31.4 µM; with HCT-15 it was 38.6 µM; with KB it was 41.6 µM. For the same compound, the Activity result in the test with HEK293 is “Not toxic”. In addition, the result in [2] was inactive. In test [3], the inhibition amounted to 62.7%.
In the case of `COC(=O)CC1c2ccccc2N=C(NCCCCCN)N1c1ccc(-c2ccccc2)cc1` (centres undefined), the GI50 with A549 turned out to be 3.39 µM; in the test on SK-OV-3 it was 3.24 µM; with SK-MEL-2 it was 3.32 µM; in the test with HCT-15, 3.64 µM; with KB, 3.77 µM. For the same compound, in the test on HEK293, the Activity result was “Not toxic”. The IC50 in [1] turned out to be 0.56 µM. The result in test [2] was inactive.
In the case of `Nc1ccc(CNC(=O)CC2c3ccccc3N=C(N3CCCCC3)N2c2ccccc2)cc1` (centres undefined), the GI50 in the test with A549 came to 36.6 µM; in the test on SK-OV-3, 39.3 µM; with SK-MEL-2, 30.7 µM; in the test with HCT-15, 33.9 µM; in the test on KB it was 37.1 µM. Moreover, the Activity entry in the test with HEK293 was “Not toxic”. In addition, the inhibition in test [2] stood at 8.9%.
